Data on 39 compounds can be found in ChEMBL document CHEMBL4513216, “Probing the Open Global Health Chemical Diversity Library for Multistage-Active Starting Points for Next-Generation Antimalarials” (ACS Infect Dis, 2020).

A short description of this series: Toxicity liver stage against HepG2, at 10uM. Type of series: cell-based. Details: test concentration 10 uM, cell line HepG2-A16-CD81EGFP. The settings on record: human, HepG2-A16-CD81EGFP cells; read-out: INHIBITION
An outline of the steps:
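Uninfected HepG2-A16-CD81EGFP cells, 3 × 10^3 per well, 1536-well, plated on prespotted compound at 10 μM final, parasite-free screening media added to match infected plates; puromycin 10 μM positive, DMSO 0.5% negative; run in parallel with 48 h PbLuc assay at 37 °C, 5% CO2; viability by CellTiter-Glo luminescence, normalized to controls.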

`CC1CCN(C(=O)c2cn(-c3cc(N4CCSCC4)ncn3)cn2)CC1`: the cytotoxicity at 10 µM was -3.75%.
With `C=C(C)COc1cccc(C(=O)N(CC)Cc2nccn2C)c1`, the cytotoxicity at 10 µM is -4.69%.
Take `COCCn1c2c(ccc1=O)CCN(C(=O)Cc1ccsc1)CC2`: the cytotoxicity at 10 µM was 2.22%.
For the compound `CC1CCN(S(=O)(=O)c2cccnc2)c2ccccc2S1` (centres undefined), the cytotoxicity at 10 µM turned out to be 5%.
Next, `CN(C)Cc1ccc(C2CCCCN2C(=O)c2cc(C3CC3)n[nH]2)cc1` (centres undefined): -9.09%; `CNC(=O)[C@@H]1CC[C@@H]2[C@@H](CCN2Cc2ccccc2F)O1`: 8.1%.
Next, `COc1ccc(CNC(=O)N2CCC(Cc3cnn(C)c3)C2)cc1C` (centres undefined): -9.52%; `CC(C(=O)N1CCCCCC1)N1CCN(Cc2nccn2C)CC1` (centres undefined): -5.28%.
In the case of `CCOc1ncccc1C(=O)N1CCCC(c2nccn2CCOC)C1` (centres undefined), the cytotoxicity at 10 µM was -9.12%.
`COc1cc(C(=O)Nc2c(C)noc2C)ccc1C`: the cytotoxicity at 10 µM is -15%.
Regarding `COc1ccc(N(CCC(N)=O)C(=O)CSc2ccc(Cl)cc2)cc1`, the cytotoxicity at 10 µM was -4.37%.
`COCCN1C(=O)CCC12CCN(C(=O)CC1CC1)CC2`: the cytotoxicity at 10 µM is 3.73%.
As to `COc1ccc(Br)cc1SCCS(C)(=O)=O`, the cytotoxicity at 10 µM is 2.71%.
Turning to `Cc1csc(C2(NCc3csc(C4CC4)n3)CCCC2)n1`, the cytotoxicity at 10 µM turned out to be 4.32%.
`CCOC(=O)c1coc(N2CCC(C(C)N3CCCC3)CC2)n1` (centres undefined): the cytotoxicity at 10 µM was -1.89%.
Next, `Cc1noc(C)c1CNc1c(N2CCCC2)cccc1N1CCCC1`: 6.17%; `CN(CC(=O)NC(Cc1ccsc1)c1cccnc1)Cc1ccccn1` (centres undefined): 3.9%; `CC(=O)NC1CCCN(C(=O)NCc2cccnc2-n2cccn2)C1` (centres undefined): 5.56%.
Turning to `Cc1cc(CNC(=O)Cc2cccs2)ccc1S(C)(=O)=O`, the cytotoxicity at 10 µM was -2.74%.
In the case of `Cc1noc(COCC(=O)N2CCCC(c3nccs3)C2)n1` (centres undefined), the cytotoxicity at 10 µM turned out to be 0.172%.
Turning to `CC(=O)Cn1c(C)cc(=O)c2cc(F)ccc21`, the cytotoxicity at 10 µM was -4.46%.
With `C/N=C1\c2cc3cc(OC)ccc3n2CCN1Cc1ccccc1`, the cytotoxicity at 10 µM was 80.4%.
As for `Cc1cnc(CN(C)C2CCN(Cc3nc4ccccc4s3)C2)o1` (centres undefined), the cytotoxicity at 10 µM was -7.97%.
As for `CCC(CNC1CCN(C(=O)N(C)C)CC1)Oc1ccccc1C` (centres undefined), the cytotoxicity at 10 µM stood at 3.98%.
On to `Cc1cccc(C(C(=O)NC(C)(C)CN2CCCC2)N(C)C)c1` (centres undefined), for which the cytotoxicity at 10 µM was -3.73%.
With `O=S(=O)(CCN1CCN(c2ccccc2O)CC1)c1ccc(Br)cc1`, the cytotoxicity at 10 µM was determined as 10.7%.
As to `CC(C)CCNC(=O)c1ccc2c(=O)n(-c3ccccc3)cnc2c1`, the cytotoxicity at 10 µM was -4.65%.
In the case of `Cc1ccc(C(=O)N2CC[C@H]3[C@@H]2CCC(=O)N3c2cccnc2)o1`, the cytotoxicity at 10 µM was -106%.
For the compound `Cc1nc(C)n(CC2CCCN(CCCOc3ccccc3)C2)n1` (centres undefined), the cytotoxicity at 10 µM is 3.15%.
Regarding `Fc1ccc(C2(CNCCc3cccs3)CCOC2)cc1` (centres undefined), the cytotoxicity at 10 µM is -149%.
`CCn1cc(CN(C)S(=O)(=O)c2ccc(NC(C)=O)cc2)cn1`: the cytotoxicity at 10 µM was found to be 9.22%.
Next, `Cc1nc(CN2CCCC(NCCOc3cccc(C#N)c3)C2)no1` (centres undefined): -8.36%; `CS(=O)(=O)NCc1cn2c(n1)CN(Cc1ccoc1)CC2`: 7.92%; `CCc1ncc2c(n1)CN(CC(=O)Nc1nncs1)CC2`: 1.74%.
Take `CCNC(=O)c1cn(C(C)(C)C)c2ncccc12`: the cytotoxicity at 10 µM is -1.28%.
As for `Cc1cccc(CN2C(=O)C[C@H]3[C@@H]2CCN3Cc2ccc(F)cc2)n1`, the cytotoxicity at 10 µM was 2.2%.
As for `CC(=O)c1cccc(OCCCC(=O)N(C)Cc2ccccn2)c1`, the cytotoxicity at 10 µM is -24.4%.
For `Cc1ccc(C(=O)N2CCN3C[C@H](Oc4cccnc4)C[C@H]3C2)cn1`, the cytotoxicity at 10 µM came out at 4.66%.
Next, `c1csc(CN2CCCn3cnc(COCC4CC4)c3C2)n1`: 9.7%.
